Reference: paper PMC2834884 (Journal of immunology (Baltimore, Md. : 1950), 2009)
Read-outs that look alike come from different tables or passages of the source.

Experiments:
[1] = molecular target: T1, CD1d (Mus musculus, UniProt P11609); assay: Decay of glycolipids from CD1d measured by L317 binding; settings: surface plasmon resonance, 25°C
T1 sequence (P11609 22-305 limits assumed): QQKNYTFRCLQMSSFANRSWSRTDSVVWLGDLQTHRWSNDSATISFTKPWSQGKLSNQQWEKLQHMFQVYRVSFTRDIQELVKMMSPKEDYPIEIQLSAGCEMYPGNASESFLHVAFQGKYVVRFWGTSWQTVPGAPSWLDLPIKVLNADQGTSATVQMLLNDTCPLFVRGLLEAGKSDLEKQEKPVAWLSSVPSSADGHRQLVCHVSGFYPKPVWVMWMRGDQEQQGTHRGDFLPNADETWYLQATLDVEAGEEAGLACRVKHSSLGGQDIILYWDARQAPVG
T1 sequence (P01887 21-119 partner): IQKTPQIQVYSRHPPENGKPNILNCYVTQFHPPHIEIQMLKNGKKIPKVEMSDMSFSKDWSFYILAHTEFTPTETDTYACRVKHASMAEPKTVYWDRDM
Method in brief: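 His-tagged mouse CD1d pulsed overnight with each glycolipid, then captured on Ni-charged NTA sensor chip channels; complexes allowed to decay for varied times before a saturating dose of αGalCer/CD1d-specific mAb L317 was flowed over. Binding was measured by surface plasmon resonance at 25°C and normalized to maximum binding for each antigen.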

[2] = tested on: monoclonal antibody L317; assay: L317 antibody binding to glycolipid/CD1d complexes; settings: surface plasmon resonance
Method in brief: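 Real-time binding of L317 to glycolipid-loaded CD1d was measured by surface plasmon resonance at 25°C. Kinetic parameters came from fitting specific sensorgrams.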

[3] = tested on: 1.2 Vα14i NKT hybridoma; assay: ERK1/2 phosphorylation in Vα14i NKT hybridoma after glycolipid-pulsed APCs; assay type: cell-based, mouse; settings: 1.2 hybridoma; for extent of ERK1/2 phosphorylation: A20-CD1d cells as APCs
Method in brief: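 A20-CD1d cells (10^6/ml) were pulsed 2 h with glycolipid (DMSO stock diluted in PBS), washed cold, and mixed with hybridoma cells at 4:1 on ice, then pelleted and warmed to 37°C for timed intervals. Cells were fixed in 4% PFA, stained for Thy1.2, permeabilized in 90% methanol and stained for ppERK1/2. Flow cytometry was gated on Thy1.2+ cells with t = 0 as negative control. Values are % ppERK+ (glycolipid) minus % ppERK+ (vehicle).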

[4] = tested on: Vα14i NKT cells; assay: Ex vivo activation of Vα14i NKT cells after i.v. glycolipid; assay type: in vivo, mouse; settings: 1 μg i.v.; for Vα14i NKT cell activation (percentage producing IFNγ, IL-4 and TNF; CD69 and CD40L expression): two hours after injection
Method in brief: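 Mice received glycolipid i.v. (DMSO stock diluted in PBS, heated 56°C 10 min). Spleens were taken at 2 h, mechanically dissociated, filtered and red cells lysed. Cells were stained with mAbs together with CD1d tetramer in PBS/10% FCS at 4°C for 45 min and analysed by flow cytometry.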

[5] = tested on: NK cells; assay: NK cell trans-activation; assay type: in vivo, mouse; settings: 1 μg i.v., 18 h after injection, liver and spleen
Method in brief: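 Glycolipid (DMSO stock diluted in PBS) was given i.v. Liver was perfused via portal vein and mononuclear cells isolated at the 40/60% Percoll interface (900 g, 20 min); splenocytes were dissociated and red cells lysed. Cells were surface-stained at 4°C for 45 min, then permeabilized with Cytofix/Cytoperm for intracellular IFNγ staining and flow cytometry.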

[6] = tested on: CD40−/− mice; assay: Serum IFNγ in CD40-deficient mice; assay type: in vivo, mouse; settings: 1 μg i.v., serum at 6 h and 24 h, versus C57BL/6
Method in brief: (§1)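 Glycolipid was dissolved at 100 μg/mL in DMSO, diluted in PBS, heated 56°C 10 min and vortexed. Glycolipid or vehicle was injected i.v. and mice bled at set times. Serum cytokines were quantified by sandwich ELISA with paired capture/detection mAbs.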

[7] = molecular target: T2, glycolipid/CD1d complexes on splenic APC (Mus musculus, UniProt P11609); assay type: in vivo; settings: 1 μg i.v.
T2 sequence (P11609 22-336): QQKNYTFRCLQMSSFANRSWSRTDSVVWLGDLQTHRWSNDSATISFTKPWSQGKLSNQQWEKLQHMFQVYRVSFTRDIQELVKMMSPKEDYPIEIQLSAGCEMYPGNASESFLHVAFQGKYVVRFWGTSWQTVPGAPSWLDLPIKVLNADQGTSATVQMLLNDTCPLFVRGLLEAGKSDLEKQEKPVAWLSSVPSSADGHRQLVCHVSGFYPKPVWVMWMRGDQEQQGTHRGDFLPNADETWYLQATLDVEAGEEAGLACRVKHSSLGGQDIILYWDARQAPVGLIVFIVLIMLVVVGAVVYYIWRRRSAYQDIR
T2 sequence (P01887 21-119 partner): T1 sequence (P01887 21-119 partner)
Method in brief: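 At set times after i.v. immunization, spleens were collagenase D-digested at 37°C, treated with 5 mM EDTA for 5 min and strained. Cells were split into CD11c-enriched and depleted fractions with anti-CD11c magnetic beads. A dose range of each fraction was cultured with 1.2 hybridoma cells (2 × 10^5/well) without added antigen. Supernatant IL-2 was measured by sandwich ELISA.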

[8] = tested on: C57BL/6J mice; assay: Serum cytokine ELISA after i.v. injection of glycolipid; assay type: in vivo, mouse; settings: 1 μg i.v.
Method in brief: as §1

[9] = molecular target: Vα14i/Vβ8.2 TCR of 1.2 Vα14i NKT cell hybridoma (Mus musculus, UniProt A0A0B4J1J9+A0A0G2JG46+A0A140T8N6+P11609); assay: Equilibrium glycolipid/CD1d tetramer staining of 1.2 hybridoma; assay type: binding; settings: glycolipid/CD1d tetramers
[10] = tested on: splenic DC; assay: Phenotype of splenic DC from glycolipid immunized mice; assay type: in vivo, mouse; settings: 17.5 h and 44 h after immunization
[11] = APC harvested 1.5 h after immunization

Structure (SMILES) | t1/2 (dissociation of glycolipid from CD1d) [1] [h] | t1/2 (dissociation of glycolipid from CD1d) ([1]; listed as CD1d/αGalCer) [h] | affinity of L317 for glycolipid bound to CD1d [2] | extent of ERK1/2 phosphorylation [3] | Vα14i NKT cell activation (percentage producing IFNγ, IL-4 and TNF; CD69 and CD40L expression) [4] | IFNγ production by NK cells (trans-activation) [5] | IFNγ levels in CD40-deficient mice [6] | IL-2 release by 1.2 hybridoma with APC from immunized mice [7, 11] | stability of complexes with CD1d in vivo ([7]; functional bioassay) | serum IFNγ level [8] | serum IL-4 level [8] | tetramer binding to 1.2 hybridoma cells [9] | t1/2 (dissociation of glycolipid from CD1d) ([1]; listed as CD1d/OCH) [h] | ERK1/2 phosphorylation ([3]; BMDCs or splenic B cells as APCs) | CD40L expression on Vα14i NKT cells ([4]; 2 h after injection, spleen) | increased expression of CD80, CD86 and CD1d in splenic DC [10] | IL-2 release by 1.2 hybridoma with APC from immunized mice ([7]; APC harvested 17.5 h and 44 h after immunization)
CCCCCCCCCCCCCCCCCCCCCCCCCC(=O)N[C@@H](CO[C@H]1O[C@H](CO)[C@H](O)[C@H](O)[C@H]1O)[C@H](O)[C@H](O)CCCCCCCCCCCCCC [αGalCer, α-galactosyl ceramide] | 5.043 | 5.043 ± 2.207 | highest | dose-dependent increase in ppERK | highest percentage | highest percentage of IFNγ-expressing NK cells | strongly reduced | best response | much more stable in vivo than OCH |  |  |  |  |  |  |  | 
CCCCCCCCCCCCCCCCCCCCCCCC(=O)N[C@@H](COC1OC(CO)C(O)C(O)C1O)[C@H](O)[C@H](O)CCCCC (some centres unmarked) [OCH] | 1.09 |  | weaker | indistinguishable | less potent than αGalCer | Impaired NK cell trans-activation |  | higher production of IL-2 than C-glycoside |  | relatively low levels of IFNγ | high levels of IL-4, equivalent to αGalCer | barely able to bind | 1.09 ± 0.63 | induced fewer 1.2 cells to phosphorylate ERK1/2 than αGalCer | induced more CD40L than C-glycoside | to the same extent as αGalCer | considerably reduced compared to αGalCer and C-glycoside
